High-throughput results deposited in PubChem BioAssay by Johns Hopkins Ion Channel Center.
hERG protect = hERG (human) protection from proarrhythmic block; Q12809; CHO-hERG, FluxOR thallium flux, dofetilide IC70 present; activation (rescue from dofetilide block), less the hit threshold, % at 10 µM; actives 0.51% (n = 310,000); AID 1511;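 active means activation above the mean of controls blocked by dofetilide plus 5 SD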;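 further: thallium influx through hERG after potassium depolarization seen as dye fluorescence rise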
KCNK9 block = inhibitors of human KCNK9 two-pore domain potassium channel; HEK293 KCNK9, FluxOR thallium flux fluorescence; stronger effect = lower value; B-score at 10 µM; actives 1.2% (n = 310,000); AID 488922;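 active means ratio B-score over 3 SD below the library mean, with starting fluorescence within 5 SD of its mean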;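 further: negative B-score means less thallium flux so channel inhibition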
KCNK3 inh = human KCNK3 channel inhibition, primary screen | O14649 | CHO-KCNK3 thallium flux, FluxOR fluorescence; stronger effect = lower value | B-score at 10 µM | actives 0.84% (n = 340,000) | AID 602410;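 active means B-score under library mean minus 4 SD, starting fluorescence ratio at most library mean plus 5 SD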;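 further: more negative B-score means stronger inhibition of thallium flux through KCNK3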
Kir21 inh = inhibitors of mouse Kir2.1 inward-rectifier potassium channel; P35561; HEK293-Kir2.1, FluxOR thallium flux fluorescence; stronger effect = lower value; B-score at 10 µM; actives 0.85% (n = 310,000); AID 1672;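 active means fluorescence ratio B-score at or below minus 3 SD of library scores, with starting-brightness B-score within 2 SD, cut at about -4.2 in these data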;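 further: channel flux triggered by added potassium and thallium sulfate stimulus; B-score of peak minus minimum fluorescence over baseline after thallium stimulus; more negative B-score means stronger Kir2.1 block with less thallium influx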
Target sequence (P35561 whole entry, looked up): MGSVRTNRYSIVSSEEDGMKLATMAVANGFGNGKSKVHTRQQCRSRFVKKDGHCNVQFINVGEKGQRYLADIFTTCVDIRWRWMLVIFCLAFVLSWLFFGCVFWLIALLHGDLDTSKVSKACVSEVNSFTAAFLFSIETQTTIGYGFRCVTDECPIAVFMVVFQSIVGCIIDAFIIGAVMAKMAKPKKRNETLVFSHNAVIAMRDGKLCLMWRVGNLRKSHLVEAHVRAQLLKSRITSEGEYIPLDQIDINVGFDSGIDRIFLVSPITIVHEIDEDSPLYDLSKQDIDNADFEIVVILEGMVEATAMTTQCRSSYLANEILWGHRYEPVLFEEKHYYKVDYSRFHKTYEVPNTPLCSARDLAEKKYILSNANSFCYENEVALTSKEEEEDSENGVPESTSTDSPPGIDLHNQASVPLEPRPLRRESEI
KCNQ1 act = potentiators or activators of human KCNQ1 potassium channel; B-score at 10 µM; actives 0.35% (n = 310,000); CHO-K1 KCNQ1, thallium flux FluxOR fluorescence; stronger effect = higher value; P51787;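 active means fluorescence ratio B-score, a plate-corrected score, at least three library SD, with initial intensity B-score within 5 SD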
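Medium – assay buffer, equal DMSO in all wells · Material – CHO-K1 cell line with stable KCNQ1 potassium channel expression · Signal – kinetic FluxOR thallium fluorescence, 10-s 1-Hz baseline, 110-s post-stimulus read · Compound – single concentration per compound, DMSO matched to controls · Schedule – 37 °C overnight plating, 90-min dark dye load, 20-min compound pretreatment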
KCNQ1 inh = human KCNQ1 channel inhibition; actives 1.3% (n = 310,000); CHO-K1 KCNQ1, FluxOR thallium flux fluorescence; stronger effect = higher value; B-score at 10 µM;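 active means compounds whose thallium flux B-score, printed positive for inhibition, exceeds three library SD while starting fluorescence stays within three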;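 further: channel opened by potassium depolarization with thallium stimulus after 20 min compound exposure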
KCNK9 block conf = confirmation of human KCNK9 potassium channel inhibitors | shares compounds with KCNK9 block | HEK293 KCNK9 cells, FluxOR thallium flux fluorescence | inhibition, % at 10 µM | actives 43% (n = 4,900);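 active means thallium signal inhibited by more than 5 SD of the compound-free buffer control wells, on both duplicate plates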;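 further: 0% = assay buffer control wells without compound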
Kir21 sel = mouse Kir2.1 off-target activity of KCNK9 modulators. shares compounds with KCNK9 block. Kir2.1 cells, FluxOR thallium flux fluorescence. inhibition, % at 10 µM. actives 4% (n = 4,900). AID 492993;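 active means thallium signal drop more than 5 SD beyond the mean of the no-compound control wells, seen in both duplicate plates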;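 further: signal is fluorescence rise after thallium addition divided by baseline fluorescence; plate controls were assay buffer only for no effect and full block by chlorpromazine control for full effect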
HEK293 Tl ctr = non-induced cell nonspecific activity of KCNK9 modulators; shares compounds with KCNK9 block; non-induced KCNK9-HEK293, FluxOR thallium flux; inhibition, % at 10 µM; actives 40% (n = 4,900);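 active means thallium signal drop beyond 5 SD of the untreated control mean, on both duplicate plates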;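 further: plate controls were buffer only IC0 wells for no effect and SID17386958 at its maximal inhibitory level for full effect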
KCNK3 inh conf = human KCNK3 channel inhibition, confirmation assay. shares compounds with KCNK3 inh. CHO-KCNK3 thallium flux, FluxOR fluorescence; 0% buffer, 100% carvedilol maximal block. ratio percent of control, % at 10 µM. actives 99% (n = 2,400);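 active means ratio percent of control, averaged over triplicates, above buffer control mean plus 5 SD, cut at about 64% in these data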;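 further: ratio is the fluorescence rise from min to max over baseline after thallium stimulus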
KCNK3 uninduced = KCNK3 inhibitor counter-screen hit in non-induced cells | shares compounds with KCNK3 inh | non-induced KCNK3 parental cells, FluxOR thallium flux; stronger effect = lower value | thallium flux ratio (lower = more inhibition) at 10 µM | actives 40% (n = 2,400);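 active means thallium flux ratio, averaged over three wells, more than 5 SD below the buffer control mean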;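 further: host cells are CHO cells without KCNK3 induction; ratio is peak minus trough fluorescence over baseline then normalized to buffer controls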
Active calls of the source: *. Sampled rows, rich in hits. Any-hit rate of the full collection: about 3.7%.

`O=C(c1ccc(Cl)cc1)C1CCCN(Cc2ccc3ncccc3c2)C1` (centres undefined) gave hERG protect -28, KCNK9 block inactive, KCNK3 inh inactive, Kir21 inh -0.38, KCNQ1 act inactive, KCNQ1 inh inactive, KCNK9 block conf inactive, Kir21 sel inactive and HEK293 Tl ctr inactive.
Screening Fc1ccc(C[n+]2c(-c3ccccc3)cc(-c3ccccc3)cc2-c2ccccc2)cc1 returned hERG protect -24, KCNK9 block -11*, Kir21 inh -9.3*, KCNQ1 act inactive, KCNQ1 inh 6*, KCNK9 block conf 52%*, Kir21 sel 68%* and HEK293 Tl ctr inactive.
For CC(Cc1ccccc1)NCCC(=O)NC(C)Cc1ccccc1 (centres undefined) the results were hERG protect -8, KCNK9 block inactive, KCNK3 inh inactive, Kir21 inh -2.3, KCNQ1 act inactive and KCNQ1 inh inactive.
Screening CC(C)(C)c1cc(OC(=O)Cc2ccccc2)ccc1O returned hERG protect -6, KCNK9 block -12*, KCNK3 inh inactive, Kir21 inh -0.26, KCNQ1 act inactive, KCNQ1 inh inactive, KCNK9 block conf 58%*, Kir21 sel inactive and HEK293 Tl ctr 30%*.
`Oc1ccc2ccccc2c1CN1CC=C(c2ccccc2)CC1` gave hERG protect -2, KCNK9 block inactive, KCNK3 inh inactive, Kir21 inh 0.26, KCNQ1 act inactive, KCNQ1 inh inactive, KCNK9 block conf inactive, Kir21 sel inactive and HEK293 Tl ctr inactive.
Screening Cc1ccccc1NS(=O)(=O)c1ccc(OCC(=O)N2CCN(C)CC2)cc1 returned hERG protect -9, KCNK9 block inactive, KCNK3 inh inactive, Kir21 inh -1, KCNQ1 act inactive, KCNQ1 inh inactive, KCNK9 block conf inactive, Kir21 sel inactive and HEK293 Tl ctr inactive.
For O=C(Nc1ccc2ccccc2c1)c1nn(C23CC4CC(CC(C4)C2)C3)cc1Br the results were hERG protect -12, KCNK9 block inactive, KCNK3 inh inactive, Kir21 inh -0.03, KCNQ1 act inactive, KCNQ1 inh inactive, KCNK9 block conf inactive, Kir21 sel inactive and HEK293 Tl ctr inactive.
For CCCCn1c(=O)c(C=Nc2ccc(Cl)cc2)c(O)n(Cc2ccco2)c1=O the results were hERG protect -2, KCNK9 block inactive, KCNK3 inh inactive, Kir21 inh 1.5, KCNQ1 act inactive, KCNQ1 inh inactive, KCNK9 block conf inactive, Kir21 sel inactive and HEK293 Tl ctr inactive.
N#Cc1ccccc1Cn1cc(C(=O)c2cccs2)c2ccccc21 was read as hERG protect -5, KCNK9 block -8.1*, KCNK3 inh inactive, Kir21 inh -0.55, KCNQ1 act inactive, KCNQ1 inh inactive, KCNK9 block conf inactive, Kir21 sel inactive and HEK293 Tl ctr 34%*.
For COc1ccc(C2=NCC(=O)N(CC(=O)NCc3ccco3)c3sc4c(c32)CCCC4)cc1 the results were hERG protect -6, KCNK9 block inactive, KCNK3 inh -8.9*, Kir21 inh 0.88, KCNQ1 act inactive, KCNQ1 inh inactive, KCNK3 inh conf 104* and KCNK3 uninduced inactive.
For CCOC(=O)C1(CCc2ccccc2)CCN(Cc2cccc3cnccc23)CC1 the results were hERG protect -15, KCNK9 block inactive, KCNK3 inh inactive, Kir21 inh -0.09, KCNQ1 act inactive, KCNQ1 inh inactive, KCNK9 block conf inactive, Kir21 sel inactive and HEK293 Tl ctr inactive.
Screening O=C1C2CCCC1C(N1CCCC1)CC2 (centres undefined) returned hERG protect -12, KCNK9 block inactive, KCNK3 inh inactive, Kir21 inh 2.6, KCNQ1 act inactive and KCNQ1 inh inactive.
`Cc1ccc2c(CN3CC=C(c4ccccc4)CC3)cc(=O)oc2c1C` gave hERG protect -13, KCNK9 block inactive, KCNK3 inh inactive, Kir21 inh 2.3, KCNQ1 act inactive, KCNQ1 inh inactive, KCNK9 block conf inactive, Kir21 sel inactive and HEK293 Tl ctr inactive.
`O=c1c2ccccc2nc(CNCC2CCCO2)n1-c1ccc(F)cc1` (centres undefined) gave hERG protect -12, KCNK9 block inactive, KCNK3 inh inactive, Kir21 inh -0.84, KCNQ1 act inactive and KCNQ1 inh inactive.
Cc1c(C(=O)c2cccc3ccccc23)c2cccc3c2n1[C@H](CN1CCOCC1)CO3 was read as hERG protect -3, KCNK9 block inactive, KCNK3 inh -11*, Kir21 inh 0.93, KCNQ1 act inactive, KCNQ1 inh inactive, KCNK3 inh conf 80* and KCNK3 uninduced 0.16*.
`Cc1[nH]c2ccc(OC(F)(F)F)cc2c1CCNCc1cccc([N+](=O)[O-])c1` gave hERG protect -14, KCNK9 block inactive, KCNK3 inh inactive, Kir21 inh -2.1, KCNQ1 act inactive and KCNQ1 inh inactive.
Screening CC(C)n1c(=O)c(C=Nc2cccc([N+](=O)[O-])c2)c(O)n(CCc2ccccc2)c1=O returned hERG protect -7, KCNK9 block inactive, KCNK3 inh inactive, Kir21 inh -2.1, KCNQ1 act inactive, KCNQ1 inh inactive, KCNK9 block conf inactive, Kir21 sel inactive and HEK293 Tl ctr inactive.
Screening N#Cc1ccc(NC(=O)CCNC(=O)c2ccco2)cc1Cl returned hERG protect -10, KCNK9 block inactive, KCNK3 inh -10*, Kir21 inh -0.98, KCNQ1 act inactive, KCNQ1 inh inactive, KCNK3 inh conf 95* and KCNK3 uninduced 0.15*.
Screening Cc1cnc(NC(=O)CN2CCCCC2)s1 returned hERG protect -9, KCNK9 block inactive, KCNK3 inh inactive, Kir21 inh -1.1, KCNQ1 act inactive and KCNQ1 inh inactive.
`COC(=O)C1=C(c2ccc(Cl)c(C(F)(F)F)c2)C[C@@H]2CC[C@H]1N2C(=O)NCCCOC(C)C` gave KCNK3 inh inactive.
